In PubChem BioAssay AID720543 (The Scripps Research Institute Molecular Screening Center, 2013):
The campaign covered roughly 370,000 compounds. About 2,000 (0.54%) were called active.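 Rule for the calls: active = inhibition exceeding the mean over every tested compound plus 3 SD (cut at about 30% in these data); inactive = the rest.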 This excerpt belongs to a sample that is enriched for actives.

Biological target: (Lyso)-N-acylphosphatidylethanolamine lipase (Mus musculus) (UniProt Q8VD66)
Experiment: ABHD4 inhibitors, primary screen, biochemical, fluorescence polarization, mouse (AID 720543);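 note: 0% = plate median of compound wells and 100% = S159A mutant with DMSO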
Conditions: purified mABHD4, FP-Rh probe fluorescence polarization; at 8.92 µM; stronger effect = higher value
Method in brief: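 System: mouse ABHD4 enzyme, wild type / Medium: HEPES pH 7.0, NaCl, Pluronic buffer / Reagent: FP-Rh activity-based fluorescent probe / Control set: S159A mutant high control, sample median low control / Detection: fluorescence polarization with parallel and perpendicular emission, 525/598 nm / Schedule: 45 min + 60 min at 25 °C / Compound dosing: 8.92 µM, single dose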

Chain of (Lyso)-N-acylphosphatidylethanolamine lipase (Mus musculus) (Q8VD66 whole entry, looked up): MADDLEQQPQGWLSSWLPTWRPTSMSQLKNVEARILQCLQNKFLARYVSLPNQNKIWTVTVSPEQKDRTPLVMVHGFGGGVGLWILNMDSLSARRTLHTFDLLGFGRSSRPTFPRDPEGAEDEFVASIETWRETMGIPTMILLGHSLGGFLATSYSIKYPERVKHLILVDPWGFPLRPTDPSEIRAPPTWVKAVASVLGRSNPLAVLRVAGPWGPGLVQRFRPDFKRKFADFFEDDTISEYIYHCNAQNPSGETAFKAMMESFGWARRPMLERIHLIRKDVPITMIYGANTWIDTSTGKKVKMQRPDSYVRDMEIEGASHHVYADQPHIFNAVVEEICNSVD

inhibition, active:
CN(C)[C@@H]1C(=O)C(C(N)=O)=C(O)[C@@]2(O)C(=O)C3=C(O)c4c(O)ccc(Cl)c4[C@@H](O)[C@H]3C[C@@H]12 55.1%
O=C(O)c1ccccc1/C=N/Nc1ccc(S(=O)(=O)Nc2ccc(Cl)cc2)cc1[N+](=O)[O-] 43.8%
CCN(CC)CCCC(C)n1c2nc(=O)[nH]c(=O)c-2nc2cc(Cl)ccc21 (configuration not stated) 29.5%
Cc1ccc(NS(=O)(=O)c2ccc(N/N=C/c3ccccc3OCC(=O)O)c([N+](=O)[O-])c2)c(C)c1 52.1%
COCCNC(=O)Nc1ccc2nc(-c3ccco3)c(-c3ccco3)nc2c1 50.8%
CC(C)(C)C(=O)OCc1nc(-c2ccc(O)c(O)c2)cs1 39.5%
Cn1c(SCC(=O)N/N=C/c2ccc(O)c(O)c2)nc2ccccc21 30.7%
O=C(NNc1c2ccccc2nc2ccccc12)c1cc2ccccc2cc1O 31.3%
Cc1cc2nc3c(=O)n(Cc4ccccc4)c(=O)[nH]c3nc2cc1N 56.4%
C/C(=N\NC(=O)c1ccc(C)cc1)C1C(=O)c2ccccc2C1=O 32.6%
CCC(CO)Oc1cc(NC(=O)c2cccc(F)c2)c2ncn(C(C)C)c2c1 (configuration not stated) 44.4%

inhibition, inactive:
CCOCCOCCC(C(=O)O)P(=O)(c1ccccc1)c1ccccc1 (configuration not stated) 4.54%
COCCCn1c(SCC(=O)Nc2oc(C)c3c(C)n[nH]c(=O)c23)nc2sc3c(c2c1=O)CCC3 -0.16%
CC(C)(C)c1ccc(C(=O)Nc2cc(Cl)c(Br)cc2C(=O)O)cc1 -156%
CN(C(=O)COc1ncnc2c1cnn2-c1ccccc1)C1CCCCC1 -16.6%
CC1CCCCC1NC(=O)CSc1nnc(-c2ccncc2)n1CCCN(C)C (configuration not stated) 18.4%
COc1ccc(-c2noc(C(C)NS(=O)(=O)c3ccc(NC(C)=O)cc3)n2)cc1 (configuration not stated) 0.4%
CCCNC(=O)CN(Cc1ccccc1F)S(=O)(=O)c1ccc(C)cc1 -5.78%
Cc1cccc(-n2cnc(C(=O)Nc3cccnc3)c2)n1 -2.09%
Cc1oc2cc([N+](=O)[O-])c(O)c([N+](=O)[O-])c2c1C(=O)c1ccc(Br)cc1 8.71%
CSc1nc2sc3c(c2c(=O)[nH]1)CCc1ccccc1-3 4.16%
COc1ccc(-n2c(COc3ccccc3)nnc2SCC(=O)Nc2ccc3c(c2)OCO3)cc1 -9.7%
COC(=O)[C@]12C[C@H](CC(=O)NCCCCc3ccccc3)C(=O)N(Cc3ccc4c(c3)OCO4)C1=C[C@H](C(C)(C)C)O[C@@H]2C 0.01%
COC(=O)c1cc2c(c3c4cc(F)ccc4n(S(=O)(=O)c4ccccc4)c13)C(=O)N(Cc1ccccc1OC)C2 -11.3%
CC(=O)N(c1ccc2oc(=O)sc2c1)S(=O)(=O)c1ccc(C)cc1 7.97%
Oc1c(Cl)cc(Cl)c(Cl)c1Cc1c(O)c(Cl)cc(Cl)c1Cl -117%
O=C(NCc1ccco1)C1CCCN(S(=O)(=O)c2cccc3nonc23)C1 (configuration not stated) 5.79%
Cc1ccc(S(=O)(=O)/N=S(\C)C(C)C)cc1 (configuration not stated) -2.12%
COc1ccc(-c2ccccc2C2Cc3nnccc3CN2C(=O)Nc2ccccc2)cc1 (configuration not stated) -13%
CC(=O)Nc1nc2ncccn2c1-c1ccc(C(F)(F)F)cc1 5.78%
Cc1cccc(C(=O)NC(=S)N2CCN(c3ccc([N+](=O)[O-])cc3)CC2)c1 -5.02%
CC1CN(C2CCCCC2)c2nc3c(c(=O)n(C)c(=O)n3C)n2C1 (configuration not stated) -5.35%
COCc1cc(N2CCN(C(=O)OC(C)(C)C)C[C@@H]2C)ccc1N1CCN(Cc2ccccc2)[C@H](C)C1 -12.1%
Oc1ccc(N2CCN(C(=S)NCc3ccccc3)CC2)cc1 14.8%
Cc1cc(=O)[nH]c(SCC(=O)Nc2ccc(F)cc2F)n1 2.2%
Cc1cccc(C2C3=C(CCCC3=O)N=C3c4ccccc4C(=O)C32)c1 (configuration not stated) 25.7%
CCOC(=O)[C@]12CCC=C1N(Cc1ccccc1)C(=O)[C@H](CC(=O)N1CCCC1)C2 -6.55%
C[C@@H](NC(=O)OC(C)(C)C)c1nnc(S(=O)(=O)Cc2ccccc2)o1 11.2%
COC(=O)c1cc(N2CCNCC2)nc2ccccc12 1.72%
CSc1ccc(C=Nn2c(-c3ccc(F)cc3)n[nH]c2=S)cc1 0.61%
[O-][n+]1ccc(OCc2ccccc2)cc1 1.3%
O=C1COc2ccc(C(=O)COC(=O)c3ccccc3Cl)cc2N1 -1.93%
Cc1nc2sccn2c(=O)c1S(=O)(=O)NCCc1ccccc1 0.82%
O=C(N[C@@H]1C/C=C\C[C@@H](CC(=O)N(CCO)Cc2ccccc2)C(=O)N[C@H](Cc2ccccc2)COC1=O)OCC1c2ccccc2-c2ccccc21 7.4%
COC(=O)C(C)N(C#N)c1nc(C)nc(C)n1 (configuration not stated) -1.89%
CC(C)(C)NC(=O)C(c1cccnc1)N(C(=O)c1cnco1)c1ccc(C(C)(C)C)cc1 (configuration not stated) -5.63%
Brc1c(CSc2nncc3ccccc23)nc2ccccn12 -3.21%
CC12C(=O)N(n3cnnc3)C(=O)C1C1C=CC2C1 (configuration not stated) -1.34%
COC(=O)C1=C(C)N(Cc2ccc(C(F)(F)F)cc2)C(=NCc2ccccc2)NC1c1ccccc1C(F)(F)F (configuration not stated) 6.99%
CC(Oc1ccc(Cl)cc1)c1ccnn1S(C)(=O)=O (configuration not stated) 1.1%
COc1ccc(C(CC(=O)c2ccccc2)S(=O)(=O)c2ccccc2)cc1 (configuration not stated) -2.98%
COC(=O)c1[nH]c2ccc(Br)cc2c1NC(=O)Oc1ccccc1 -1.15%
Cc1cc(NS(=O)(=O)c2ccc(NC(=O)CSc3nnc(-c4ccc(C(C)(C)C)cc4)n3Cc3ccco3)cc2)nc(C)n1 -7.09%
O=C(CSc1nc2c(c(=O)[nH]1)CCCC2)N1CCCCC1 0.85%
CCOc1cc(C(=O)N2CCc3cc(OC)c(OC)cc3C2)ccc1OC(F)F -1.64%
Clc1ccc(-n2c(SC/C=C/c3ccccc3)nnc2-c2ccco2)cc1 -10.5%
CN(C)c1ccc(C(CC(=O)O)C(=O)O)cc1 (configuration not stated) 24.1%
